Activity calls are given as the source filed them. No cut-off for these calls is given here.
Key:
Format in all cases: functional
Staphylococcus aureus [1] = assay: Ratio of MIC for kanamycin-resistant Staphylococcus aureus harboring mutations in FusA gene to MIC for wild type kanamycin-susceptible Staphylococcus aureus AH001
Staphylococcus aureus [2] = assay: Ratio of MIC for kanamycin-resistant Staphylococcus aureus harboring mutations in FusE gene to MIC for wild type kanamycin-susceptible Staphylococcus aureus AH001
Staphylococcus aureus [3] = assay: Antibacterial activity against fusidic acid-resistant Staphylococcus aureus AH207 harboring Thr385Asn mutation in fusA gene after 18 to 24 hrs by Etest strip assay
In short: (§1)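 Mutants of lab strain 8325-4 were selected on LA with FA 2 μg/ml for 48 h at 37°C and purified on selective medium. For the MIC, one colony was suspended in 0.9% NaCl to 0.5 McFarland and swabbed onto Mueller-Hinton agar. An Etest strip was applied and plates were incubated at 37°C for 18–24 h until the lawn was evident.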

Staphylococcus aureus [4] = assay: Antibacterial activity against fusidic acid-resistant Staphylococcus aureus AH194 harboring Pro404Leu mutation in fusA gene after 18 to 24 hrs by Etest strip assay; in short: as §1
Staphylococcus aureus [5] = assay: Antibacterial activity against fusidic acid-resistant Staphylococcus aureus AH196 harboring Pro406Leu mutation in fusA gene after 18 to 24 hrs by Etest strip assay; in short: as §1
Staphylococcus aureus [6] = assay: Antibacterial activity against fusidic acid-resistant Staphylococcus aureus AH198 harboring Gly452Ser mutation in fusA gene after 18 to 24 hrs by Etest strip assay; in short: as §1
Staphylococcus aureus [7] = assay: Antibacterial activity against fusidic acid-resistant Staphylococcus aureus AH201 harboring Gly452Cys mutation in fusA after 18 to 24 hrs by Etest strip assay; in short: as §1
Staphylococcus aureus [8] = assay: Antibacterial activity against fusidic acid-resistant Staphylococcus aureus AH197 harboring Leu456Phe mutation in fusA gene after 18 to 24 hrs by Etest strip assay; in short: as §1
Staphylococcus aureus [9] = assay: Antibacterial activity against fusidic acid-resistant Staphylococcus aureus AH187 harboring His457Tyr mutation in fusA gene after 18 to 24 hrs by Etest strip assay; in short: as §1
Staphylococcus aureus [10] = assay: Antibacterial activity against fusidic acid-resistant Staphylococcus aureus AH206 harboring Arg464Ser mutation in fusA gene after 18 to 24 hrs by Etest strip assay; in short: as §1
Staphylococcus aureus [11] = assay: Antibacterial activity against fusidic acid-resistant Staphylococcus aureus AH190 harboring Arg464His mutation in fusA gene after 18 to 24 hrs by Etest strip assay; in short: as §1

GENTAMICIN
fold change (FC) (Staphylococcus aureus [1]): 4 | fold change (FC) (Staphylococcus aureus [2]): 4 | Activity (Staphylococcus aureus [3]): Active | Activity (Staphylococcus aureus [4]): Active | Activity (Staphylococcus aureus [5]): Active | Activity (Staphylococcus aureus [6]): Active | Activity (Staphylococcus aureus [7]): Active | Activity (Staphylococcus aureus [8]): Active | Activity (Staphylococcus aureus [9]): Active | Activity (Staphylococcus aureus [10]): Active | Activity (Staphylococcus aureus [11]): Active

Reference: ChEMBL document CHEMBL1151442, “Genetic and phenotypic identification of fusidic acid-resistant mutants with the small-colony-variant phenotype in Staphylococcus aureus” (2007)
